# Assays:
# [1] = test system: patients with advanced solid malignancies; test: Phase I dose escalation: dose-limiting toxicities and maximum tolerated dose; assay type: in vivo; conditions: for Even ts, n/N: DLT events, cycle 1
# [2] = test system: Ki67 and pERK1/2 (pMAPK) in skin biopsies; test: Skin biopsy pharmacodynamic biomarkers by immunohistochemistry; assay type: in vivo, human; conditions: with increased dose, Cmax, AUCtau and Ctrough; baseline vs cycle 1 day 14; P < 0.05
# [3] = test system: advanced malignant solid tumors; test: Tumor response; assay type: in vivo, human
# [4] = test system: NSCLC; test: Tumor response in NSCLC patients, correlated with tumor genotype; assay type: in vivo, human
# Method in brief: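 NSCLC patients treated with oral once-daily test compound had tumors assessed by RECIST v1.0 at baseline, every two cycles and at end of treatment. Response was related to genotype. Archived tumor, or a fresh baseline biopsy where feasible, was tested for EGFR and KRAS mutations and EGFR/HER2 copy number by site laboratories, Pfizer or Genzyme.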
# [5] = test system: patients with advanced solid malignancies; test: Treatment-related adverse events and laboratory abnormalities; assay type: in vivo
# [6] = human, in vivo
# [7] = EGFR Exon 19 deletion, 17 patients
# [8] = EGFR Exon 19 deletion/T790M, 4 patients
# [9] = EGFR Exon 20 insertion, 6 patients (one not evaluable)
# [10] = EGFR mutation unknown, 12 patients (one not evaluable)
# [11] = EGFR wild type, 12 patients (one not evaluable)
# [12] = Schedule A (n = 111), treatment-related, all cycles
# [13] = Schedule B (n = 10), treatment-related, all cycles
structure (smiles),measurement,setting,value
COc1cc2ncnc(Nc3ccc(F)c(Cl)c3)c2cc1NC(=O)/C=C/CN1CCCCC1 [PF299804],"total number of DLTs, share of treated patients","[1]; 45 mg including loading-dose cohort, four of 71 treated patients",6%
same,"total number of DLTs, share of treated patients","[1]; 45 mg, two of 52 treated patients",4%
same,"Even ts, n/N","[1]; Schedule A, 0.5 mg/day",0/3
same,"Even ts, n/N","[1]; Schedule A, 1 mg/day",0/3
same,"Even ts, n/N","[1]; Schedule A, 2 mg/day",0/3
same,"Even ts, n/N","[1]; Schedule A, 4 mg/day",0/5
same,"Even ts, n/N","[1]; Schedule A, 8 mg/day",0/3
same,"Even ts, n/N","[1]; Schedule A, 16 mg/day",0/4
same,"Even ts, n/N","[1]; Schedule A, 30 mg/day",1/13
same,"Even ts, n/N","[1]; Schedule A, 45 mg/day (loading dose)",2/19
same,"Even ts, n/N","[1]; Schedule A, 45 mg/day",2/52
same,"Even ts, n/N","[1]; Schedule A, 60 mg/day",3/6
same,"Even ts, n/N","[1]; Schedule B, 60 mg/day",1/10
same,maximum tolerated dose (MTD),[1]; continuous once-daily dosing,45 mg/day
same,levels of pMAPK in skin biopsy,[2],significantly decreased
same,complete responses,[3]; 110 patients with at least one response evaluation,No complete responses
same,patients with PR,"[3]; four of 110 evaluated patients, all NSCLC",3.6%
same,patients with stable disease as best response,"[3]; over all treatment cohorts, 110 evaluated",44 patients
same,objective response to treatment,[4]; 4 patients with exon 19 deletions and documented T790M,None
same,"Treatment Outcome, PD (patients)",[4]; [7],7
same,"Treatment Outcome, PR (patients)",[4]; [7],2
same,"Treatment Outcome, SD (patients)",[4]; [7],8
same,"Treatment Outcome, PD (patients)",[4]; [8],SD:2; PD:2
same,"Treatment Outcome, SD (patients)",[4]; [8],SD:2; PD:2
same,"Treatment Outcome, PD (patients)",[4]; [9],2
same,"Treatment Outcome, PR (patients)",[4]; [9],1
same,"Treatment Outcome, SD (patients)",[4]; [9],2
same,"Treatment Outcome, PD (patients)","[4]; EGFR L858R, 4 patients",1
same,"Treatment Outcome, SD (patients)","[4]; EGFR L858R, 4 patients",3
same,"Treatment Outcome, PD (patients)","[4]; EGFR mutant, Other, 2 patients",SD: 1; PD:1
same,"Treatment Outcome, SD (patients)","[4]; EGFR mutant, Other, 2 patients",SD: 1; PD:1
same,"Treatment Outcome, IND (patients)",[4]; [10],1
same,"Treatment Outcome, PD (patients)",[4]; [10],2
same,"Treatment Outcome, PR (patients)",[4]; [10],1
same,"Treatment Outcome, SD (patients)",[4]; [10],7
same,"Treatment Outcome, IND (patients)",[4]; [11],1
same,"Treatment Outcome, PD (patients)",[4]; [11],5
same,"Treatment Outcome, SD (patients)",[4]; [11],5
same,"Treatment Outcome, SD (patients)","[4]; HER2 amplified, 2 patients",SD:2
same,additional patients with stable disease (SD) of ≥6 weeks duration,[4]; NSCLC patients,28 patients
same,"Anorexia, Grade 1, n (%)",[5]; [12],12 (10.8) n (%)
same,"Anorexia, Grade 2, n (%)",[5]; [12],9 (8.1) n (%)
same,"Anorexia, Grade 3, n (%)",[5]; [12],2 (1.8) n (%)
same,"Anorexia, Total, n (%)",[5]; [12],23 (20.7) n (%)
same,"Dermatitis acneiform, Grade 1, n (%)",[5]; [12],11 (9.9) n (%)
same,"Dermatitis acneiform, Grade 2, n (%)",[5]; [12],3 (2.7) n (%)
same,"Dermatitis acneiform, Grade 3, n (%)",[5]; [12],6 (5.4) n (%)
same,"Dermatitis acneiform, Total, n (%)",[5]; [12],20 (18.0) n (%)
same,"Diarrhea, Grade 1, n (%)",[5]; [12],43 (38.7) n (%)
same,"Diarrhea, Grade 2, n (%)",[5]; [12],20 (18.0) n (%)
same,"Diarrhea, Grade 3, n (%)",[5]; [12],11 (9.9) n (%)
same,"Diarrhea, Total, n (%)",[5]; [12],74 (66.7) n (%)
same,"Dry skin, Grade 1, n (%)",[5]; [12],29 (26.1) n (%)
same,"Dry skin, Grade 2, n (%)",[5]; [12],1 (0.9) n (%)
same,"Dry skin, Grade 3, n (%)",[5]; [12],0 n (%)
same,"Dry skin, Total, n (%)",[5]; [12],30 (27.0) n (%)
same,"Fatigue, Grade 1, n (%)",[5]; [12],20 (18.0) n (%)
same,"Fatigue, Grade 2, n (%)",[5]; [12],15 (13.5) n (%)
same,"Fatigue, Grade 3, n (%)",[5]; [12],3 (2.7) n (%)
same,"Fatigue, Total, n (%)",[5]; [12],38 (34.2) n (%)
same,"Nausea, Grade 1, n (%)",[5]; [12],28 (25.2) n (%)
same,"Nausea, Grade 2, n (%)",[5]; [12],7 (6.3) n (%)
same,"Nausea, Grade 3, n (%)",[5]; [12],1 (0.9) n (%)
same,"Nausea, Total, n (%)",[5]; [12],36 (32.4) n (%)
same,"Rash, Grade 1, n (%)",[5]; [12],30 (27.0) n (%)
same,"Rash, Grade 2, n (%)",[5]; [12],16 (14.4) n (%)
same,"Rash, Grade 3, n (%)",[5]; [12],4 (3.6) n (%)
same,"Rash, Total, n (%)",[5]; [12],50 (45.0) n (%)
same,"Stomatitis, Grade 1, n (%)",[5]; [12],17 (15.3) n (%)
same,"Stomatitis, Grade 2, n (%)",[5]; [12],9 (8.1) n (%)
same,"Stomatitis, Grade 3, n (%)",[5]; [12],4 (3.6) n (%)
same,"Stomatitis, Total, n (%)",[5]; [12],30 (27.0) n (%)
same,"Vomiting, Grade 1, n (%)",[5]; [12],14 (12.6) n (%)
same,"Vomiting, Grade 2, n (%)",[5]; [12],3 (2.7) n (%)
same,"Vomiting, Grade 3, n (%)",[5]; [12],1 (0.9) n (%)
same,"Vomiting, Total, n (%)",[5]; [12],18 (16.2) n (%)
same,"Alopecia, Grade 1, n (%)",[5]; [13],2 (20.0) n (%)
same,"Alopecia, Grade 2, n (%)",[5]; [13],0 n (%)
same,"Alopecia, Grade 3, n (%)",[5]; [13],0 n (%)
same,"Alopecia, Total, n (%)",[5]; [13],2 (20.0) n (%)
same,"Anorexia, Grade 1, n (%)",[5]; [13],0 n (%)
same,"Anorexia, Grade 2, n (%)",[5]; [13],3 (30.0) n (%)
same,"Anorexia, Grade 3, n (%)",[5]; [13],0 n (%)
same,"Anorexia, Total, n (%)",[5]; [13],3 (30.0) n (%)
same,"Dermatitis acneiform, Grade 1, n (%)",[5]; [13],0 n (%)
same,"Dermatitis acneiform, Grade 2, n (%)",[5]; [13],3 (30.0) n (%)
same,"Dermatitis acneiform, Grade 3, n (%)",[5]; [13],0 n (%)
same,"Dermatitis acneiform, Total, n (%)",[5]; [13],3 (30.0) n (%)
same,"Diarrhea, Grade 1, n (%)",[5]; [13],2 (20.0) n (%)
same,"Diarrhea, Grade 2, n (%)",[5]; [13],5 (50.0) n (%)
same,"Diarrhea, Grade 3, n (%)",[5]; [13],2 (20.0) n (%)
same,"Diarrhea, Total, n (%)",[5]; [13],9 (90.0) n (%)
same,"Dry eye, Grade 1, n (%)",[5]; [13],1 (10.0) n (%)
same,"Dry eye, Grade 2, n (%)",[5]; [13],2 (20.0) n (%)
same,"Dry eye, Grade 3, n (%)",[5]; [13],0 n (%)
same,"Dry eye, Total, n (%)",[5]; [13],3 (30.0) n (%)
same,"Dry skin, Grade 1, n (%)",[5]; [13],1 (10.0) n (%)
same,"Dry skin, Grade 2, n (%)",[5]; [13],2 (20.0) n (%)
same,"Dry skin, Grade 3, n (%)",[5]; [13],0 n (%)
same,"Dry skin, Total, n (%)",[5]; [13],3 (30.0) n (%)
same,"Eye pain, Grade 1, n (%)",[5]; [13],2 (20.0) n (%)
same,"Eye pain, Grade 2, n (%)",[5]; [13],0 n (%)
same,"Eye pain, Grade 3, n (%)",[5]; [13],0 n (%)
same,"Eye pain, Total, n (%)",[5]; [13],2 (20.0) n (%)
same,"Fatigue, Grade 1, n (%)",[5]; [13],0 n (%)
same,"Fatigue, Grade 2, n (%)",[5]; [13],3 (30.0) n (%)
same,"Fatigue, Grade 3, n (%)",[5]; [13],1 (10.0) n (%)
same,"Fatigue, Total, n (%)",[5]; [13],4 (40.0) n (%)
same,"Nausea, Grade 1, n (%)",[5]; [13],1 (10.0) n (%)
same,"Nausea, Grade 2, n (%)",[5]; [13],2 (20.0) n (%)
same,"Nausea, Grade 3, n (%)",[5]; [13],1 (10.0) n (%)
same,"Nausea, Total, n (%)",[5]; [13],4 (40.0) n (%)
same,"Pruritus, Grade 1, n (%)",[5]; [13],2 (20.0) n (%)
same,"Pruritus, Grade 2, n (%)",[5]; [13],0 n (%)
same,"Pruritus, Grade 3, n (%)",[5]; [13],0 n (%)
same,"Pruritus, Total, n (%)",[5]; [13],2 (20.0) n (%)
same,"Rash, Grade 1, n (%)",[5]; [13],4 (40.0) n (%)
same,"Rash, Grade 2, n (%)",[5]; [13],2 (20.0) n (%)
same,"Rash, Grade 3, n (%)",[5]; [13],0 n (%)
same,"Rash, Total, n (%)",[5]; [13],6 (60.0) n (%)
same,"Skin exfoliation, Grade 1, n (%)",[5]; [13],1 (10.0) n (%)
same,"Skin exfoliation, Grade 2, n (%)",[5]; [13],0 n (%)
same,"Skin exfoliation, Grade 3, n (%)",[5]; [13],1 (10.0) n (%)
same,"Skin exfoliation, Total, n (%)",[5]; [13],2 (20.0) n (%)
same,"Skin fissures, Grade 1, n (%)",[5]; [13],2 (20.0) n (%)
same,"Skin fissures, Grade 2, n (%)",[5]; [13],1 (10.0) n (%)
same,"Skin fissures, Grade 3, n (%)",[5]; [13],0 n (%)
same,"Skin fissures, Total, n (%)",[5]; [13],3 (30.0) n (%)
same,"Stomatitis, Grade 1, n (%)",[5]; [13],1 (10.0) n (%)
same,"Stomatitis, Grade 2, n (%)",[5]; [13],1 (10.0) n (%)
same,"Stomatitis, Grade 3, n (%)",[5]; [13],1 (10.0) n (%)
same,"Stomatitis, Total, n (%)",[5]; [13],3 (30.0) n (%)
same,"Vomiting, Grade 1, n (%)",[5]; [13],2 (20.0) n (%)
same,"Vomiting, Grade 2, n (%)",[5]; [13],1 (10.0) n (%)
same,"Vomiting, Grade 3, n (%)",[5]; [13],0 n (%)
same,"Vomiting, Total, n (%)",[5]; [13],3 (30.0) n (%)
same,total AEs,[5]; all 121 patients,"1,416 AEs"
same,AEs considered to be related to study drug,[5]; all schedules,709 AEs
same,patients experiencing AEs related to study drug,"[5]; all schedules, of 121",111 patients
same,AEs considered to be related to study drug,[5]; schedule A,626 AEs
same,patients experiencing AEs related to study drug,[5]; schedule A,102 patients
same,patients with dose interruptions as a result of treatment-related AEs,[5]; schedule A,29
same,AEs considered to be related to study drug,[5]; schedule B,83 AEs
same,patients with dose interruptions as a result of treatment-related AEs,[5]; schedule B,3
same,terminal half-life (t1/2),[6],59 to 85 h

# From PMC3048920 (Clinical cancer research : an official journal of the …, 2011)
